This note sets out measurements from ChEMBL document CHEMBL3407469, “Development of benzimidazole derivatives to inhibit HIV-1 replication through protecting APOBEC3G protein” (Eur J Med Chem, 2015).

The source made the active and inactive calls. No cut-off for these calls is given here.

In series [1] the test system is Mus musculus. Put plainly: Toxicity in Balb/c mouse assessed as abnormality in lung at 500 to 1000 mg/kg, ip. The format is organism-based. Set-up: dose 500-1000 mg/kg, route intraperitoneal. The conditions noted are these: in vivo. In short, it runs like this:
(§1)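 Male Balb/c mice aged 4–6 weeks were randomized into three groups (5 mice) and given a single intraperitoneal injection of 0, 500 or 1000 mg/kg. Body weight was followed for two weeks. On day 14, mice were sacrificed. Heart, liver, lung, spleen and kidney were fixed in 4% formaldehyde for H&E staining, and blood was analysed for AST, ALT, BUN and creatinine.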

The subject of series [2] is Mus musculus. The experiment in a line: Toxicity in Balb/c mouse assessed as abnormality in spleen at 500 to 1000 mg/kg, ip. The settings on record: in vivo. On the set-up: dose 500-1000 mg/kg, route intraperitoneal. The format is organism-based. In short, it runs like this:
as §1

In series [3] the test system is Human immunodeficiency virus 1. Put plainly: Antiviral activity against X4 tropic HIV-1 clone pNL4-3 infected in H9 cells assessed as reduction in p24 antigen after 4 days by ELISA. The series is classed as functional, organism-based. The conditions noted are these: Human immunodeficiency virus 1, pNL4-3, H9, 96 h.
Series [4] deals with 293T. The experiment in a line: Inhibition of full-length X4 tropic HIV-1 clone pNL4-3 Vif/human APOBEC3G complex transfected in human 293T cells assessed as increase in cellular APOBEC3G level measured after 48 hrs by fluorescence microscopy relative to control. The series is classed as cell-based. In short, it runs like this: (§2)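 293T cells were co-transfected with Vif and A3G-GFP plasmids, then treated with DMSO or a dilution series of compound. After 48 h, A3G-GFP was measured as mean fluorescence intensity on a plate reader, by western blot, or by fluorescence microscopy, each compared with the DMSO control.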

In series [5] the test system is 293T. The experiment in a line: Inhibition of full-length X4 tropic HIV-1 clone pNL4-3 Vif binding to Cullin5 (unknown origin) transfected in human 293T cells measured at 50 uM after 48 hrs by co-immunoprecipitation assay. The format is cell-based. The procedure, abridged:
(§3)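 293T cells were transfected with HA-tagged Vif plus Flag-tagged EloC/EloB/Cul5 plasmids and treated with compound or DMSO. After 48 h, cells were lysed in IP lysis buffer. Lysates were incubated with anti-HA beads overnight at 4 °C and washed three times in lysis buffer before analysis of co-precipitated partners.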

Series [6] deals with Mus musculus. Put plainly: Toxicity in Balb/c mouse assessed as change in body weight at 500 to 1000 mg/kg, ip. On the set-up: dose 500-1000 mg/kg, route intraperitoneal. The conditions noted are these: in vivo. The format is organism-based. In short, it runs like this:
as §1

Series [7] concerns Mus musculus. The experiment in a line: Toxicity in Balb/c mouse assessed as effect on ALT level at 500 to 1000 mg/kg, ip. The series is classed as organism-based. Set-up: dose 500-1000 mg/kg, route intraperitoneal. The settings on record: in vivo. In short, it runs like this: as §1
Series [8] has as its system Mus musculus. Put plainly: Toxicity in Balb/c mouse assessed as effect on AST level at 500 to 1000 mg/kg, ip. The series is classed as organism-based. The conditions noted are these: in vivo. On the set-up: dose 500-1000 mg/kg, route intraperitoneal. In short, it runs like this: as §1
Series [9] can be described thus: Cytotoxicity against human H9 cells by MTS assay. The format is cell-based. (In general: Formazan colour is commonly taken as a measure of viable cells.)
For series [10], the system named is 293T. Put plainly: Inhibition of full-length X4 tropic HIV-1 clone pNL4-3 Vif/human APOBEC3G complex transfected in human 293T cells measured at 50 uM after 48 hrs by GFP-based fluorescence assay relative to control. The series is classed as cell-based. In short, it runs like this:
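This was the primary screen in 293T cells co-transfected with HA-Vif and A3G-GFP plasmids (Lipofectamine 2000) and given a single compound concentration. DMSO-only wells and A3G-GFP-only transfected wells served as controls. GFP was read after 48 h. A3G-GFP MFI fold change was scored as −, none or <1; +, 1–2; ++, 2–3; +++, >3.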

The subject of series [11] is Mus musculus. The experiment in a line: Toxicity in Balb/c mouse assessed as effect on BUN level at 500 to 1000 mg/kg, ip. The format is organism-based. Set-up: dose 500-1000 mg/kg, route intraperitoneal. The conditions noted are these: in vivo. In short, it runs like this: as §1
A short description of series [12]: Inhibition of purified X4 tropic HIV-1 clone pNL4-3 His tagged Vif binding to recombinant human APOBEC3G expressed in Escherichia coli BL21 assessed as reduction in max resonance unit at 4 uM preincubated with APOBEC3G for 30 mins by surface plasmon resonance method relative to untreated A3G protein control. In short, it runs like this: (§4)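 His-tagged Vif and A3G were expressed from pET32a in E. coli BL21 with 1 mM IPTG and purified on Ni-agarose (500 mM imidazole elution). Vif-His was immobilized on a CM5 chip in 10 mM acetate, pH 4.0, then blocked with 1 M ethanolamine. A3G-His was pre-incubated at 25 °C for 30 min with compound or DMSO in 10 mM PBS with 5% DMSO before injection. SPR binding was read as max resonance units.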
(SPR reads the build-up and loss of mass on a sensor chip optically.)

For series [13], the system named is Mus musculus. The experiment in a line: Toxicity in Balb/c mouse assessed as abnormality in kidney at 500 to 1000 mg/kg, ip. The format is organism-based. Set-up: dose 500-1000 mg/kg, route intraperitoneal. The conditions noted are these: in vivo. In short, it runs like this:
as §1

The test system of series [14] is 293T. Put plainly: Inhibition of full-length X4 tropic HIV-1 clone pNL4-3 Vif binding to ElonginC (unknown origin) transfected in human 293T cells measured at 50 uM after 48 hrs by co-immunoprecipitation assay. The format is cell-based. In short, it runs like this: as §3
The subject of series [15] is Human immunodeficiency virus 1. The experiment in a line: Antiviral activity against X4 tropic HIV-1 clone pNL4-3 infected in human PBMC cells assessed as reduction in p24 antigen at 0.00005 to 5 uM after 4 days by ELISA. The series is classed as functional, organism-based. In general terms: In an ELISA, binding on a coated surface is turned into a signal by an enzyme label.

The subject of series [16] is Mus musculus. The experiment in a line: Toxicity in Balb/c mouse assessed as effect on CRE level at 500 to 1000 mg/kg, ip. The series is classed as organism-based. On the set-up: dose 500-1000 mg/kg, route intraperitoneal. The conditions noted are these: in vivo. The procedure, abridged:
as §1

The test system of series [17] is 293T. The experiment in a line: Inhibition of full-length X4 tropic HIV-1 clone pNL4-3 Vif binding to ElonginB (unknown origin) transfected in human 293T cells measured at 50 uM after 48 hrs by co-immunoprecipitation assay. The format is cell-based. In short, it runs like this: as §3
For series [18], the system named is 293T. The experiment in a line: Inhibition of full-length X4 tropic HIV-1 clone pNL4-3 Vif/human APOBEC3G complex transfected in human 293T cells assessed as increase in cellular APOBEC3G level measured after 48 hrs by Western blot analysis relative to control. The series is classed as cell-based. In short, it runs like this:
as §2

In series [19] the test system is Mus musculus. Put plainly: Toxicity in Balb/c mouse assessed as abnormality in liver at 500 to 1000 mg/kg, ip. The series is classed as organism-based. On the set-up: dose 500-1000 mg/kg, route intraperitoneal. The conditions noted are these: in vivo. The procedure, abridged:
as §1

Series [20] has as its system Mus musculus. Put plainly: Toxicity in Balb/c mouse assessed as abnormality in heart at 500 to 1000 mg/kg, ip. The settings on record: in vivo. The format is organism-based. Set-up: dose 500-1000 mg/kg, route intraperitoneal. The procedure, abridged: as §1
A short description of series [21]: Inhibition of purified X4 tropic HIV-1 clone pNL4-3 His tagged Vif binding to recombinant human APOBEC3G expressed in Escherichia coli BL21 assessed as reduction in max resonance unit at 9 uM preincubated with APOBEC3G for 30 mins by surface plasmon resonance method relative to untreated A3G protein control. In short, it runs like this: as §4

On to `CCN(CC)c1ccc(/C=C(\C#N)c2nc3ccccc3[nH]2)cc1`, for which the Activity result in series [1], in series [2], in [6], in series [7], in series [8] and in series [11] was “Non-toxic” in each case. The Activity entry in [13], in [16], in series [19] and in series [20] was “Non-toxic” in each case. Moreover, in series [3], the IC50 – broadly, the concentration needed to halve the response being measured – turned out to be 3.45 nM. Besides, the results for the inhibition entry in [4], in [12] and in [18] were “Dose-dependent effect”, 17% and “Dose-dependent effect”, respectively. Further, the inhibition result in [5], in series [14] and in [17] was “inactive” each time. For the same compound, the cytotoxic concentration (CC50) (in general, the concentration giving 50% cytotoxicity) in series [9] is over 50000 nM. This compound also gave a fold change (FC) in series [10] of over 3. The outcome in series [15] was Active.
On to `COc1cc(/C=C(\C#N)c2nc3ccccc3[nH]2)ccc1O`, for which the Activity entry in series [1], in series [2], in [6], in series [7], in series [8] and in series [11] was “Non-toxic” each time. Further, the Activity entry in series [13], in series [16], in [19] and in series [20] was “Non-toxic” each time. For the same compound, in series [3], the IC50 came to 58 nM. The inhibition (as a rule, the change of the read-out against control, counted positive when it falls) in [4] is “Dose-dependent effect”; in series [18] it was “Dose-dependent effect”; in series [21], 17%. Further, the inhibition entry in series [5], in [14] and in series [17] was “inactive” throughout. The compound also had a 50% cytotoxic concentration (CC50) in [9] of over 50000 nM. In series [10], this compound registered a fold change (FC) of over 3. Moreover, in [15], the outcome was Active.
